What was measured:
[1] = (§1) Antiviral activity against Influenza A virus (H1N1) harboring PR8-GLuc infected in human A549 cells assessed as reduction in virus-induced cytopathic effect treated post viral infection for 1 hr by luciferase reporter gene assay; format: functional, cell-based, H1N1 subtype; conditions: A549, 1 h
Outline: (§2)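 A549 cells seeded 40,000/well, incubated overnight 37 °C 5% CO2, then infected with PR8-GLuc (H1N1) at 0.1 MOI for 1 h; unbound virus removed by two acidic (PBS pH 2.2) and three neutral (PBS pH 7.4) washes. Initial screen at one concentration below maximum non-toxic concentration; those reaching 50% inhibition retested in dose response for EC50 and EC90.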

[2] = tested on: H1N1 subtype; assay: as §1; format: functional, cell-based; outline: as §2

| SMILES | EC50 [1] | EC90 [2] |
| --- | --- | --- |
| O=C(O)[C@H]1C2CCC(C3CC32)[C@@H]1Nc1nc(-c2c[nH]c3ncc(F)cc23)ncc1F (stereo partly drawn) | 50 nM |  |
| O=C(O)[C@H]1C2C=CC(CC2)[C@@H]1Nc1nc(-c2c[nH]c3ncc(F)cc23)ncc1F (stereo partly drawn) | 7 nM |  |
| O=C(O)[C@H]1C2C=CC(CC2)[C@@H]1Nc1nc(-c2c[nH]c3ncc(F)cc23)nc2sccc12 (stereo partly drawn) | 6.5 nM |  |
| O=C(O)[C@H]1C2C=CC(CC2)[C@@H]1Nc1nc(-c2n[nH]c3ncc(F)cc23)nc2sccc12 (stereo partly drawn) | 12 nM |  |
| Cn1cnc2nc(-c3c[nH]c4ncc(F)cc34)nc(N[C@H]3C4C=CC(CC4)[C@@H]3C(=O)O)c21 (stereo partly drawn) | > 10000 nM |  |
| Cc1csc2c(N[C@H]3C4C=CC(CC4)[C@@H]3C(=O)O)nc(-c3c[nH]c4ncc(F)cc34)nc12 (stereo partly drawn) | 29 nM |  |
| O=C(O)C12CC3CC(CC(Nc4nc(-c5c[nH]c6ncc(F)cc56)ncc4F)(C3)C1)C2 | 950 nM |  |
| Cn1cnc2c(N[C@H]3C4C=CC(CC4)[C@@H]3C(=O)O)nc(-c3c[nH]c4ncc(F)cc34)nc21 (stereo partly drawn) | 400 nM |  |
| O=C(O)[C@H]1C2C=CC(C2)[C@@H]1Nc1nc(-c2c[nH]c3ncc(F)cc23)ncc1F (stereo partly drawn) | 50 nM |  |
| O=C(O)[C@H]1C2C=CC(CC2)[C@@H]1c1nnc2c(F)cnc(-c3c[nH]c4ncc(F)cc34)n12 (stereo partly drawn) | > 40000 nM |  |
| O=C(O)[C@H]1C2CCC(CC2)[C@@H]1Nc1nc(-c2c[nH]c3ncc(F)cc23)ncc1F [PIMODIVIR] | 4 nM | 27 nM |
| O=C(O)[C@H]1C2C=CC(CC2)[C@@H]1Nc1nc2cnc(-c3c[nH]c4ncc(F)cc34)nc2s1 (stereo partly drawn) | > 100000 nM |  |
| O=C(O)[C@H]1C2C=CC(CC2)[C@@H]1Nc1cc2nncn2c(-c2c[nH]c3ncc(F)cc23)n1 (stereo partly drawn) | 680 nM |  |
| O=C(O)[C@H]1C2C=CC(CC2)[C@@H]1Nc1nc(-c2n[nH]c3ncc(F)cc23)nc2ccsc12 (stereo partly drawn) | 42 nM |  |
| O=C(O)[C@H]1C2C=CC(CC2)[C@@H]1Nc1nc(-c2c[nH]c3ncc(F)cc23)nc2ccsc12 (stereo partly drawn) | 17 nM |  |
| O=C(O)[C@H]1C2C=CC(CC2)[C@@H]1Nc1nc(-c2n[nH]c3ncc(F)cc23)ncc1F (stereo partly drawn) | 16 nM |  |
| Cc1cc2nc(-c3c[nH]c4ncc(F)cc34)nc(N[C@H]3C4C=CC(CC4)[C@@H]3C(=O)O)c2s1 (stereo partly drawn) | 27 nM |  |

Source: ChEMBL document CHEMBL4396965
